One compound from ChEMBL document CHEMBL1240389, “In vitro and in vivo activities of the novel anticytomegalovirus compound AIC246” (Antimicrob Agents Chemother, 2010) can be followed below.

Common to all, as to type: functional, organism-based
Experiment [1] relates to Human betaherpesvirus 5. The experiment can be described thus: Antiviral activity against human cytomegalovirus isolate La infected in NHDF assessed as inhibition of virus-induced cytopathic effect after 6 to 7 days by giemsa staining. Conditions: Human betaherpesvirus 5, isolate La. The method in brief:
(§1)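 NHDF cells (1 × 10⁴/well) mixed with cell-free virus (MOI 0.03) or with infected-cell suspension (MOI 0.001 to 0.002). Compound was added from DMSO stocks in 2-fold serial dilutions, final 250 to 0.00005 μM, in duplicates. Plates were incubated 6 to 7 days at 37°C or until 100% CPE in virus control, then fixed and stained with Giemsa/formalin and scored microscopically. EC₅₀ is 50% CPE inhibition versus untreated infected control.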

Experiment [2] concerns Human betaherpesvirus 5. The experiment can be described thus: Antiviral activity against human cytomegalovirus isolate 472 infected in NHDF assessed as inhibition of virus-induced cytopathic effect after 6 to 7 days by giemsa staining. Particulars: Human betaherpesvirus 5, isolate 472, NHDF. The method in brief:
as §1

Experiment [3] deals with Human betaherpesvirus 5. The experiment can be described thus: Antiviral activity against 0.1 MOI human cytomegalovirus AD169 infected in NHDF after 7 days by GFP-based fluorescent reduction assay. Conditions: Human betaherpesvirus 5, AD169, NHDF, 168 h. In outline: (§2)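 NHDF cells (1.5 × 10⁴/well) infected with GFP-expressing HCMV AD169 at the stated MOI (range 0.003 to 1 tested). After adsorption the inoculum was replaced, and compound was added in 3-fold serial dilutions, each at least in duplicate. Cells were incubated 7 days at 37°C, then GFP units were read by CCD camera in PBS. EC₅₀ was taken as the % GFPU reduction versus no-drug control. At least triplicate experiments.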

Experiment [4] relates to Human betaherpesvirus 5. Kind of experiment: Antiviral activity against human cytomegalovirus AD169 infected in NHDF at 50 nM treated after 57 hrs postinfection measured after 7 days by GFP-based fluorescent reduction assay.
Experiment [5] deals with Human betaherpesvirus 5. The experiment can be described thus: Antiviral activity against 1 MOI human cytomegalovirus AD169 infected in NHDF after 7 days by GFP-based fluorescent reduction assay. Particulars: Human betaherpesvirus 5, AD169, NHDF, 168 h. In outline: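 NHDF cells (1.5 × 10⁴/well) infected with GFP-expressing HCMV AD169 at increasing MOI (0.003 to 1); after adsorption inoculum replaced, compound added in serial 3-fold dilutions, at least duplicate. 7 days at 37°C, medium swapped for PBS, GFP units read by CCD camera. EC₅₀ = 50% GFPU reduction versus no-drug virus control by nonlinear regression; at least triplicate experiments.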

In experiment [6] the test system is Human betaherpesvirus 5. Kind of experiment: Antiviral activity against ganciclovir-resistant human cytomegalovirus isolate E17251S infected in NHDF assessed as inhibition of virus-induced cytopathic effect after 6 to 7 days by giemsa staining. Particulars: Human betaherpesvirus 5, isolate E17251S. The method in brief: (§3)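 Cell-associated virus (infected NHDF cells) used as inoculum, at MOI 0.001 to 0.002, mixed with uninfected NHDF (1 × 10⁴ to 3 × 10⁴ cells/well). Compound was added in 2-fold serial dilutions, final 250 to 0.00005 μM, in duplicates. Incubation was 6 to 7 days at 37°C, followed by Giemsa/formalin staining and visual CPE scoring. EC₅₀ is 50% CPE inhibition versus untreated infected control; at least two independent experiments.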
(Protection from cytopathic effect is a common read-out in antiviral testing.)

Experiment [7] concerns Human betaherpesvirus 5. Kind of experiment: Antiviral activity against human cytomegalovirus AD169 infected in NHDF assessed as inhibition of virus replication at 50 nM after 96 hrs by fluorescence assay.
Experiment [8] has as its system Human betaherpesvirus 5. The experiment can be described thus: Antiviral activity against human cytomegalovirus infected in NHDF after 7 days by GFP-based fluorescent reduction assay. Conditions: Human betaherpesvirus 5, NHDF, 168 h. In outline: (§4)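 Fibroblasts of the stated type (1.5 × 10⁴/well) infected with GFP-expressing recombinant AD169 (HCMV-GFP MOI 0.1 or RV-HG MOI 0.2 to 0.5). After adsorption the inoculum was replaced, with 3-fold serial compound dilutions at least in duplicate, and 7 days at 37°C. GFP units were read by CCD camera in PBS. EC₅₀ was derived from GFPU reduction versus untreated infected wells; at least triplicate runs.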

Experiment [9] deals with Human betaherpesvirus 5. Kind of experiment: Antiviral activity against 0.003 MOI human cytomegalovirus AD169 infected in NHDF after 7 days by GFP-based fluorescent reduction assay. Conditions: Human betaherpesvirus 5, AD169, NHDF, 168 h. The method in brief: as §2
Experiment [10] concerns Human betaherpesvirus 5. The experiment can be described thus: Antiviral activity against human cytomegalovirus infected in human MRC5 cells after 7 days by GFP-based fluorescent reduction assay. Conditions: Human betaherpesvirus 5, MRC5, 168 h. In outline: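 MRC5 fibroblasts (1.5 × 10⁴/well) infected with GFP-expressing HCMV AD169; inoculum removed after adsorption, compound in serial 3-fold dilutions, at least duplicate. 7 days at 37°C, then PBS and GFP units read by CCD camera. EC₅₀ = 50% GFPU reduction versus no-drug virus control by nonlinear regression; mean ± SD of independent experiments.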

Experiment [11] has as its system Human betaherpesvirus 5. The experiment can be described thus: Antiviral activity against human cytomegalovirus infected in HEL299 cells after 7 days by GFP-based fluorescent reduction assay. Conditions: Human betaherpesvirus 5, HEL 299, 168 h. In outline: as §4
For experiment [12], the system named is Human betaherpesvirus 5. Kind of experiment: Antiviral activity against human cytomegalovirus infected in NHLF after 7 days by GFP-based fluorescent reduction assay. Conditions: Human betaherpesvirus 5, 168 h. The method in brief:
as §4

Experiment [13] has as its system Human betaherpesvirus 5. The experiment can be described thus: Antiviral activity against human cytomegalovirus AD169 infected in NHDF assessed as inhibition of virus replication at 50 nM measured after 24 to 72 hrs of compound wash by fluorescence assay.
Experiment [14] concerns Human betaherpesvirus 5. Kind of experiment: Antiviral activity against human cytomegalovirus infected in human HS27 cells after 7 days by GFP-based fluorescent reduction assay. Particulars: Human betaherpesvirus 5, HS27, 168 h. In outline: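 GFP reduction assay run in HS27 foreskin fibroblasts instead of NHDF, infected with AD169-GFP; compounds in 3-fold serial dilutions, 7 days at 37°C, GFP units read by camera-based fluorescence detector after PBS exchange. EC50 from % GFPU reduction versus drug-free infected control; at least triplicate experiments.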

Experiment [15] deals with Human betaherpesvirus 5. The experiment can be described thus: Antiviral activity against ganciclovir-resistant human cytomegalovirus isolate 1947R infected in NHDF assessed as inhibition of virus-induced cytopathic effect after 6 to 7 days by giemsa staining. Conditions: Human betaherpesvirus 5, isolate 1947R. In outline: as §3
In experiment [16] the test system is Human betaherpesvirus 5. The experiment can be described thus: Antiviral activity against human cytomegalovirus Davis xenograft mouse model assessed as reduction of viral load at 10 to 100 mg/kg, po QD for 9 days measured post last dose. In outline: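 NOD SCID mice (18 to 25 g) implanted subcutaneously (dorsoscapular) with Gelfoam sponges seeded with 1 × 10⁶ NHDF cells infected with strain Davis (MOI 0.03), bFGF-treated. From 4 h post-transplant, dosed orally by gavage once daily for 9 days in 2% DMSO/0.5% methylcellulose-PBS, 10 ml/kg. Implants then collagenase-digested; recovered cells titrated by plaque assay on NHDF (PFU/ml).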
(A xenograft is tissue or cells of one species grown in another, often human tumour cells in immunodeficient mice.)

For experiment [17], the system named is Human betaherpesvirus 5. The experiment can be described thus: Antiviral activity against human cytomegalovirus isolate E16415S infected in NHDF assessed as inhibition of virus-induced cytopathic effect after 6 to 7 days by giemsa staining. Conditions: Human betaherpesvirus 5, isolate E16415S. The method in brief:
as §3

For experiment [18], the system named is Human betaherpesvirus 5. The experiment can be described thus: Antiviral activity against human cytomegalovirus infected in human fibroblast assessed as decrease in infectious foci size at 50 nM after 5 days by DAPI staining. The method in brief: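 Late-stage infected fibroblasts (strictly cell-associated clinical isolate) cocultured with excess uninfected fibroblasts for 5 days with or without 50 nM drug. Methanol-fixed; IE antigen detected by indirect immunofluorescence (mAb E13, Cy3 secondary), nuclei DAPI-counterstained. Quadruplicate; mean infected cells per focus counted.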

Calls of active or inactive are those of the source. The calls are words filed in the database; no cut-off is given here.

`COc1cccc(N2CCN(C3=Nc4c(F)cccc4[C@H](CC(=O)O)N3c3cc(C(F)(F)F)ccc3OC)CC2)c1` [LETERMOVIR]: the half-maximal effective concentration (EC50) in the experiment with Human betaherpesvirus 5 [1] was 3.4 nM; in the experiment with Human betaherpesvirus 5 [2] it was 1.8 nM; with Human betaherpesvirus 5 [3], 3.4 nM; in the experiment on Human betaherpesvirus 5 [5], 4.2 nM; in the experiment on Human betaherpesvirus 5 [6] it was 6.1 nM; with Human betaherpesvirus 5 [8], 3.5 nM. The EC50 in the experiment on Human betaherpesvirus 5 [9] was determined as 1.3 nM; in the experiment with Human betaherpesvirus 5 [10] it was 4.5 nM; with Human betaherpesvirus 5 [11] it was 3.5 nM; in the experiment with Human betaherpesvirus 5 [12] it was 5 nM; in the experiment with Human betaherpesvirus 5 [14], 5.6 nM; in the experiment on Human betaherpesvirus 5 [15], 2.3 nM. Also, the EC50 with Human betaherpesvirus 5 [17] was 2.6 nM. Moreover, the result in the experiment with Human betaherpesvirus 5 [4] was inactive. Further, the outcome in the experiment on Human betaherpesvirus 5 [7], in the experiment on Human betaherpesvirus 5 [13] and with Human betaherpesvirus 5 [18] was Active. The inhibition entry in the experiment with Human betaherpesvirus 5 [16] is “Active”.

A word on the EC50: it is the concentration giving half of the maximal effect.
